Source: paper PMC4893941 (Journal of medicinal chemistry, 2016)

Key:
[1] = system: human hCMEC/D3 brain endothelial cell monolayers; experiment: BBB permeability across hCMEC/D3 cell monolayers; type: in vitro ADME; settings: hCMEC/D3 monolayer; for Pe (permeability coefficient): 50 μM in transport buffer, 0–45 min
Method in brief: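 hCMEC/D3 cells were grown 48 h on 0.4 μm PET Transwell inserts in EBM-2 with 5% FBS, hydrocortisone, ascorbate, lipid concentrate, HEPES and bFGF. Monolayers were checked by microscopy. Test compound or lucifer yellow (50 μM) in HBSS/HEPES/pyruvate transport buffer was added to the upper chamber at 37 °C. Inserts were moved to fresh buffer at 10 and 25 min, and the lower chamber was sampled at 10, 25 and 45 min. Fluorescence was read at 485/590 nm (compound) or 425/538 nm (LY) against standard curves. Pe came from clearance-slope fits, cell inserts minus cell-free inserts, in triplicate.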

[2] = Octanol–water partition coefficients; type: physicochemical; settings: 1-octanol/water partition, UV–vis absorbance
Method in brief: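 Octanol and water were mutually presaturated. A 64 μM stock of test compound in water-saturated octanol was vortexed 10 min with water. After phase separation, the octanol layer was diluted and its UV–vis absorbance read. log P was calculated from octanol absorbance before versus after partitioning and the water/octanol phase volumes.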

[3] = system: human glioma T98G cells; experiment: Time-dependent cellular uptake; type: cell-based; settings: 10 μM; for cellular uptake after 24 h, fold higher than 7: relative to BODIPY 7
Method in brief: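 T98G glioma cells were seeded at 15 000/well in EMEM with 10% FBS and grown 24 h. They were then exposed to 10 μM test compound for 0, 1, 2, 4, 8 or 24 h, PBS-washed and lysed in 0.25% Triton X-100/PBS. Fluorescence at 485/590 nm was read against compound standard curves (0.3125–10 μM). Cell number came from a CyQuant cell standard curve, and uptake was expressed as nM per cell.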

Row | Pe (permeability coefficient) [1] | log P [2] | Pe relative to LY ([1]; relative to lucifer yellow) [fold] | Substance | cellular uptake at 24 h [3] [nM/cell] | cellular uptake after 24 h, fold higher than 7 [3]
1 | 5.4 ± 0.6 × 10^−5 cm/s | 1.93 |  | 8-(1,2-Carboranyl-1-thio)-3-chloro-2-ethyl-1,3,6,7-tetramethyl-BODIPY [6b] | 0.46 ± 0.06 | 135 fold
2 | 2.2 ± 0.8 × 10^−5 cm/s |  |  | lucifer yellow [LY, reference compound] |  | 
3 | 6.0 ± 1.0 × 10^−5 cm/s | 1.69 |  | 8-(1,2-Carboranyl-1-thio)-1,3-dimethyl-BODIPY [2b] | 0.36 ± 0.03 | 106 fold
4 | 2.6 ± 0.9 × 10^−5 cm/s | 1.95 |  | 8-(1,2-Carboranyl-1-thio)-2-ethyl-1,3,6,7-tetramethyl-BODIPY [5b] | 1.5 ± 0.05 | about 436 fold
5 | 16.4 ± 3.3 × 10^−5 cm/s | 1.50 | 7 | 8-(1,2-Carboranyl-1-thio)-BODIPY [1b] | 0.23 ± 0.05 | 67 fold
6 |  | 2.11 |  | 8-[4-(2-Methyl-1,2-carboranyl)methylphenyl]-BODIPY [compound 4] | 0.41 ± 0.03 | 118 fold
